Experimental data reported in ChEMBL document CHEMBL3297675, “Mahorones, highly brominated cyclopentenones from the red alga Asparagopsis taxiformis” (J Nat Prod, 2014).
Converted amounts (≈) assume the structure as drawn. The source made the active and inactive calls. The calls are words filed in the database; no cut-off is given here.

Legend:
Escherichia coli [1] = assay: Antibacterial activity against Escherichia coli 2884 by resazurin-based assay; format: functional
Escherichia coli [2] = assay: Antibacterial activity against Escherichia coli 5746 by resazurin-based assay; format: functional
Procedure, shortened: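 Liquid broth assay in Luria Broth, inoculum plus compound from 0.312 mM DMSO stock. Tested at 5 μM final in triplicate within one experiment. Overnight incubation at 37 °C. Growth read by turbidity or fluorescence, with viability scored using resazurin at 0.002% final.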

Aliivibrio fischeri = assay: Toxicity in Vibrio fischeri NRRL B-11177 assessed as reduction in bioluminescence after 15 mins by microtox assay; format: organism-based; conditions: NRRL B-11177, 0.25 h
Procedure, shortened: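 Microtox assay with V. fischeri. Samples made up to 500 μg·mL−1 initial in artificial seawater containing 2% acetone, then tested at 45, 22.5, 11.25 and 5.625% of initial, in triplicate. Light loss read after 15 min exposure, γ = (I0/It) − 1. EC50 taken from log γ versus log concentration regression at γ = 1.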

Acinetobacter baumannii = assay: Antibacterial activity against Acinetobacter baumannii by resazurin-based assay; format: functional
Pseudomonas aeruginosa = assay: Antibacterial activity against Pseudomonas aeruginosa by resazurin-based assay; format: functional
Staphylococcus aureus [3] = assay: Antibacterial activity against methicillin-resistant Staphylococcus aureus by resazurin-based assay; format: functional
Procedure, shortened: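 MRSA was grown in Luria Broth liquid culture with diluted inoculum, compound added from a DMSO stock. Plates were incubated overnight at 37 °C and scored for visible growth by turbidity or fluorescence, with resazurin as the viability read-out. Tests were run in triplicate within one experiment.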

Staphylococcus aureus [4] = assay: Antibacterial activity against methicillin-sensitive Staphylococcus aureus by resazurin-based assay; format: functional
Aspergillus fumigatus [5] = assay: Antifungal activity against Aspergillus fumigatus by resazurin-based assay; format: functional
Procedure, shortened: (§1)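 Liquid assay in modified RPMI medium: RPMI-1640, Yeast Nitrogen Base, 1.8% glucose, 40 mM HEPES pH 7.1. Compound added from 0.5 mM solution before inoculum. Tested at 5 μM final in triplicate. Amphotericin B curve (0.5−4 μg·mL−1) run as control. Incubated overnight at 37 °C, then viability scored with resazurin at 0.002% final.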

Aspergillus fumigatus [6] = assay: Antifungal activity against Aspergillus fumigatus by resazurin-based assay in presence of caspofungin enhancer; format: functional; procedure, shortened: as §1
A549 = assay: Cytotoxicity against human A549 cells after 24 hrs by MTT assay; format: functional, cell-based
Procedure, shortened: (§2)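 MTT assay with cells seeded at 3 × 10^4 cells/well. Compound taken from 1 mM DMSO stock, diluted 1/200 into medium and left on cells 24 h at 37 °C, 5% CO2. MTT then added at 0.5 mg·mL−1 in phenol red-free MEM for 3 h. Formazan dissolved in DMSO and absorbance read at 570 nm.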

HepG2 = assay: Cytotoxicity against human HepG2 cells after 24 hrs by MTT assay; format: functional, cell-based; procedure, shortened: as §2
HT-29 = assay: Cytotoxicity against human HT-29 cells after 24 hrs by MTT assay; format: functional, cell-based; procedure, shortened: as §2
MCF7 = assay: Cytotoxicity against human MCF7 cells after 24 hrs by MTT assay; format: functional, cell-based; procedure, shortened: as §2
[7] = Cytotoxicity against human Fa2N-4 cells assessed as growth inhibition at 5 uM after 24 hrs by MTT assay relative to control; format: cell-based; conditions: read-out: GI
Procedure, shortened: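 Fa2N4 healthy liver cells seeded at 3 × 10^4 cells/well. Exposed to compound at 5 μM (1 mM DMSO stock diluted 1/200) for 24 h at 37 °C, 5% CO2. Then 0.5 mg·mL−1 MTT for 3 h, formazan dissolved in DMSO, absorbance at 570 nm. Growth inhibition expressed as percent.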

[8] = Cytotoxicity against human Fa2N-4 cells after 24 hrs by MTT assay; format: cell-based; conditions: fa2n-4, 24 h; procedure, shortened: as §2

Structure (SMILES)	MIC80 (Escherichia coli [1]) [µg/mL]	MIC80 (Escherichia coli [2]) [µg/mL]	MIC80 (Acinetobacter baumannii) [µg/mL]	MIC80 (Pseudomonas aeruginosa) [µg/mL]	MIC80 (Staphylococcus aureus [3]) [µg/mL]	MIC80 (Staphylococcus aureus [4]) [µg/mL]	further results
CO[C@@H]1[C@@H](OC(N)=O)[C@@H](O)[C@H](Oc2ccc3c(O)c(NC(=O)c4ccc(O)c(CC=C(C)C)c4)c(=O)oc3c2C)OC1(C)C [NOVOBIOCIN]	0.3 (≈ 0.49 µM)	0.1 (≈ 0.163 µM)	–	–	–	–	–
O=C1C[C@](O)(C(Br)Br)C(Br)=C1Br	> 32	16 (≈ 37.4 µM)	8 (≈ 18.7 µM)	> 10	16 (≈ 37.4 µM)	> 32	EC50 (Aliivibrio fischeri): 0.07 µg/mL (≈ 0.164 µM); MIC80 (Aspergillus fumigatus [5]): > 32 µg/mL; MIC80 (Aspergillus fumigatus [6]): > 32 µg/mL; Activity (A549): inactive; Activity (HepG2): inactive; Activity (HT-29): inactive; Activity (MCF7): inactive; inhibition at 24 h, 5 µM [7]: 53%
CO[C@H]1/C=C/O[C@@]2(C)Oc3c(C)c(O)c4c(O)c(c(/C=N/N5CCN(C)CC5)c(O)c4c3C2=O)NC(=O)/C(C)=C\C=C\[C@H](C)[C@H](O)[C@@H](C)[C@@H](O)[C@@H](C)[C@H](OC(C)=O)[C@@H]1C [RIFAMPIN]	–	–	1 (≈ 1.22 µM)	–	–	–	–
O=C(O)c1cn(C2CC2)c2cc(N3CCNCC3)c(F)cc2c1=O [CIPROFLOXACIN]	–	–	–	1.5 (≈ 4.53 µM)	–	–	–
C[C@@H](O)[C@H]1C(=O)N2C(C(=O)O)=C(SCCNC=N)C[C@H]12 [IMIPENEM ANHYDROUS]	–	–	–	–	8 (≈ 26.7 µM)	–	–
CC1(C)S[C@@H]2[C@H](NC(=O)Cc3ccccc3)C(=O)N2[C@H]1C(=O)O [PENICILLIN G]	–	–	–	–	–	0.01 (≈ 0.0299 µM)	–
O=C1C(Br)=C(Br)[C@@](O)(C(Br)Br)[C@@H]1Br	> 32	32 (≈ 63.2 µM)	16 (≈ 31.6 µM)	> 10	16 (≈ 31.6 µM)	> 32	EC50 (Aliivibrio fischeri): 0.08 µg/mL (≈ 0.158 µM); MIC80 (Aspergillus fumigatus [5]): > 32 µg/mL; MIC80 (Aspergillus fumigatus [6]): > 32 µg/mL; Activity [8]: Non-toxic; Activity (A549): inactive; Activity (HepG2): inactive; Activity (HT-29): inactive; Activity (MCF7): inactive
